These results are taken from ChEMBL document CHEMBL1150154, “Isolation of labradorins 1 and 2 from Pseudomonas syringae pv. coronafaciens” (2002).

Each structure is given as a SMILES string. Converted amounts (≈) assume the structure as drawn. The source made the active and inactive calls. The rule behind the calls is not given here.

Assay [1] has as its system NCI-H460. The experiment in a line: Growth inhibition of human NCI-H460 cells. The class given is functional. The procedure, abridged:
(§1)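 Human cancer cell line panel: pancreas (BXPC-3), breast (MCF-7), CNS (SF-268), non-small-cell lung (NCI-H460), colon (KM20L2) and prostate (DU-145). Growth inhibition is reported as GI50 in µg/mL.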

Assay [2] deals with BXPC-3. As to the kind of experiment: Growth inhibition of human BxPC3 cells. Type of assay: functional. The procedure, abridged:
as §1

The test system of assay [3] is Cryptococcus neoformans. The experiment in a line: Antimicrobial activity against Cryptococcus neoformans up to 64 ug/mL by broth microdilution susceptibility assay. Type of assay: functional, organism-based. Background: Dilution methods test growth across graded concentrations, often in twofold steps.
The test system of assay [4] is Enterobacter cloacae. As to the kind of experiment: Antimicrobial activity against Enterobacter cloacae up to 64 ug/mL by broth microdilution susceptibility assay. Type of assay: functional, organism-based.
Assay [5] relates to Escherichia coli. As to the kind of experiment: Antimicrobial activity against Escherichia coli up to 64 ug/mL by broth microdilution susceptibility assay. The class given is functional, organism-based.
Assay [6] deals with Enterococcus faecalis. As to the kind of experiment: Antimicrobial activity against Enterococcus faecalis up to 64 ug/mL by broth microdilution susceptibility assay. Type of assay: functional, organism-based.
The test system of assay [7] is Candida albicans. The experiment in a line: Antimicrobial activity against Candida albicans up to 64 ug/mL by broth microdilution susceptibility assay. The class given is functional, organism-based.
Assay [8] deals with DU-145. The experiment in a line: Growth inhibition of human DU145 cells. Type of assay: functional. The procedure, abridged:
as §1

Assay [9] deals with Neisseria gonorrhoeae. As to the kind of experiment: Antimicrobial activity against Neisseria gonorrhoeae up to 64 ug/mL by broth microdilution susceptibility assay. Type of assay: functional, organism-based.
Assay [10] relates to SF-268. The experiment in a line: Growth inhibition of human SF268 cells. Type of assay: functional. The method, boiled down:
as §1

Assay [11] deals with Staphylococcus aureus. As to the kind of experiment: Antimicrobial activity against Staphylococcus aureus up to 64 ug/mL by broth microdilution susceptibility assay. Type of assay: functional, organism-based.
The test system of assay [12] is Micrococcus luteus. The experiment in a line: Antimicrobial activity against Micrococcus luteus up to 64 ug/mL by broth microdilution susceptibility assay. The class given is functional, organism-based.
Assay [13] relates to KM-20L2. The experiment in a line: Growth inhibition of human KM20L2 cells. The class given is functional. The method, boiled down:
as §1

Assay [14] deals with MCF7. The experiment in a line: Growth inhibition of human MCF7 cells. The class given is functional. The procedure, abridged: as §1
Assay [15] concerns Stenotrophomonas maltophilia. The experiment in a line: Antimicrobial activity against Stenotrophomonas maltophilia up to 64 ug/mL by broth microdilution susceptibility assay. Type of assay: functional, organism-based.
For assay [16], the system named is Streptococcus pneumoniae. As to the kind of experiment: Antimicrobial activity against Streptococcus pneumoniae up to 64 ug/mL by broth microdilution susceptibility assay. The class given is functional, organism-based.

`CC(C)Cc1ncc(-c2c[nH]c3ccccc23)o1` [LABRADORIN 1]: the GI50 in assay [1] came to 9.8 µg/mL (≈ 40.8 µM); in assay [2], 6.2 µg/mL (≈ 25.8 µM); in [8], 4 µg/mL (≈ 16.6 µM); in assay [10] it was 5.1 µg/mL (≈ 21.2 µM); in assay [13], 3.5 µg/mL (≈ 14.6 µM); in assay [14], 3.9 µg/mL (≈ 16.2 µM). Moreover, the outcome in [3], in assay [4], in assay [5], in [6], in assay [7] and in assay [9] was inactive. The outcome in [11], in assay [12], in assay [15] and in assay [16] was inactive.
As to `CCCCCc1ncc(-c2c[nH]c3ccccc23)o1` [LABRADORIN 2], the GI50 in assay [1] turned out to be 9.6 µg/mL (≈ 37.7 µM); in assay [2], 9.6 µg/mL (≈ 37.7 µM); in assay [8] it was 11.4 µg/mL (≈ 44.8 µM); in [10], 58.8 µg/mL (≈ 231 µM); in assay [13], 9.7 µg/mL (≈ 38.1 µM); in assay [14], 27.4 µg/mL (≈ 108 µM). Further, the result in assay [3], in assay [4], in [5], in [6], in assay [7] and in assay [9] was inactive. The outcome in [11], in assay [12], in [15] and in assay [16] was inactive.

One may read the GI50 as the concentration that inhibits growth by half.
